Measured values taken from ChEMBL document CHEMBL3817796, “Discovery of Novel 15-Lipoxygenase Activators To Shift the Human Arachidonic Acid Metabolic Network toward Inflammation Resolution” (J Med Chem, 2016).
Activity calls are given as the source filed them. No cut-off for these calls is given here.

Tests used:
[1] = biological target: T1, Polyunsaturated fatty acid lipoxygenase ALOX15 (Homo sapiens, UniProt P16050); assay: Activation of wild-type His6-tagged human 15-LOX expressed in Escherichia coli Rosetta DE3 assessed as 15-HpETE formation pre-incubated for 1 min before arachidonic acid substrate addition by cell free assay
T1 sequence (P16050 whole entry): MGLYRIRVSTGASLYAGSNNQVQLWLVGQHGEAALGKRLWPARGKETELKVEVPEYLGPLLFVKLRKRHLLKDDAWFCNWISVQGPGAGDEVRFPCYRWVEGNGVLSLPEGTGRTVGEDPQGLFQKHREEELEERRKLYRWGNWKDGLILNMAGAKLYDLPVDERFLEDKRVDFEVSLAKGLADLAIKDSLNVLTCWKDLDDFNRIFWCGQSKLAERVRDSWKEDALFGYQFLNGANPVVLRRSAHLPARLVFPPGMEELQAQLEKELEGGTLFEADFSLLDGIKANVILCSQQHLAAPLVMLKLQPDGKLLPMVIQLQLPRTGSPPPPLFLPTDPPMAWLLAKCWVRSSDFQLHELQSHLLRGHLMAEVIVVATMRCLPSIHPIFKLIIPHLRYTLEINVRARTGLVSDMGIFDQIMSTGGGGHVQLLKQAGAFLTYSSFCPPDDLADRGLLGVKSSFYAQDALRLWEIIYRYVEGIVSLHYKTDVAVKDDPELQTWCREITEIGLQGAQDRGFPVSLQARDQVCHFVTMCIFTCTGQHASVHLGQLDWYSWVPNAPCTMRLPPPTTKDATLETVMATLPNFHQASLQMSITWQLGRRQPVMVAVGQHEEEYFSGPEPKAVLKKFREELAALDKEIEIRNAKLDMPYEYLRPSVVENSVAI

[2] = biological target: Prostaglandin G/H synthase 1 (Homo sapiens) (UniProt P23219); assay: Inhibition of COX1 (unknown origin) assessed as reduction in PGG2 to PGH2 conversion by measuring N,N,N',N'-tetramethyl-p-phenylenediamine oxidation at 100 uM by spectrophotometry
Prostaglandin G/H synthase 1 (Homo sapiens), sequence (P23219 whole entry): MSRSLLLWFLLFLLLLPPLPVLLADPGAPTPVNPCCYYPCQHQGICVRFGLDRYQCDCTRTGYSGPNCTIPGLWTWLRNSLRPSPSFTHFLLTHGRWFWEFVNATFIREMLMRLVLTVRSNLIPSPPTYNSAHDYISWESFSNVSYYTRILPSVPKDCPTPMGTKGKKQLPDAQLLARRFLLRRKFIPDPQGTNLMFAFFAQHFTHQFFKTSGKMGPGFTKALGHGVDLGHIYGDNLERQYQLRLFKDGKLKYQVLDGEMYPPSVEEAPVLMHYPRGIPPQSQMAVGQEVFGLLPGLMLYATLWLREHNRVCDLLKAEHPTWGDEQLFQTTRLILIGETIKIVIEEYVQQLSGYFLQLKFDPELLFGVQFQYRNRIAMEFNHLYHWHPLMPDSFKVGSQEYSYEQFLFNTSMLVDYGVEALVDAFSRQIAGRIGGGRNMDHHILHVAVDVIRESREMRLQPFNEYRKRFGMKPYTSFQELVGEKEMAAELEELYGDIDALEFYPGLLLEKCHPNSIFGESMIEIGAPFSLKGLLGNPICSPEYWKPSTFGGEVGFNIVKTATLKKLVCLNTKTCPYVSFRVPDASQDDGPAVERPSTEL

[3] = biological target: Prostaglandin G/H synthase 1 (Homo sapiens) (UniProt P23219); assay: Activation of COX1 (unknown origin) assessed as PGG2 to PGH2 conversion by measuring N,N,N',N'-tetramethyl-p-phenylenediamine oxidation at 100 uM by spectrophotometry
Prostaglandin E synthase = biological target: T2, Prostaglandin E synthase (Homo sapiens, UniProt O14684); assay: Inhibition of mPGES-1 (unknown origin) assessed as reduction in conversion of PGH2 to PGE2 by EIA method
T2 sequence (O14684 whole entry): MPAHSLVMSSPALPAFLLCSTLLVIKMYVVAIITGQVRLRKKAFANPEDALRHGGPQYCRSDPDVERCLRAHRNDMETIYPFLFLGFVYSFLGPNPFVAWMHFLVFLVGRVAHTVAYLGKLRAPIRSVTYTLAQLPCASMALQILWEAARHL
In short: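 mPGES-1 activity taken as conversion of PGH2 to PGE2, with PGE2 measured by EIA. Compound handled as in the 15-LOX assay.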

[4] = biological target: T3, Polyunsaturated fatty acid lipoxygenase ALOX15 (Homo sapiens) (UniProt P16050); assay: Activation of 15-LOX in human PMN assessed as 5-HETE production at 6.2 to 40 uM pre-incubated for 15 mins before A23187, Ca2+ and Mg2+ stimulation for 1 hr by LC-MS method
T3 sequence (whole entry): T1 sequence (P16050 whole entry)
In short: (§1)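 PMNs preincubated 15 min at 37 °C with compound or vehicle, then stimulated 1 h at 37 °C with 10 μM A23187 plus 2 mM Ca2+ and 2 mM Mg2+. Reactions stopped with cold methanol. Eicosanoids quantified by LC-MS.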

[5] = biological target: T3, Polyunsaturated fatty acid lipoxygenase ALOX15 (Homo sapiens); assay: Activation of 15-LOX in human PMN assessed as 12-HETE production at 6.2 to 40 uM pre-incubated for 15 mins before A23187, Ca2+ and Mg2+ stimulation for 1 hr by LC-MS method; in short: as §1
[6] = biological target: T3, Polyunsaturated fatty acid lipoxygenase ALOX15 (Homo sapiens); assay: Activation of 15-LOX in human whole blood assessed as increase in 15-HETE production at 100 uM pre-incubated for 20 mins before stimulation with LPS and A23187 for 120 mins in presence of 0.16 to 20 uM 5-LOX inhibitor Zileuton by LC-MS/MS method; type: tissue-based
In short: (§2)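 Human blood preincubated 20 min at 37 °C with DMSO vehicle or compound in DMSO. LPS added at 100 μg/mL for 24 h at 37 °C, then A23187 at 20 μg/mL final. Samples frozen in liquid nitrogen at time points, lysed by freeze–thaw, with PGB2 internal standard. Analysed by C18 LC-MRM MS, negative ion. Change = control-normalized concentration minus 1, ×100%; 120 min value from AUC.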

[7] = biological target: T3, Polyunsaturated fatty acid lipoxygenase ALOX15 (Homo sapiens); assay: Activation of 15-LOX in human whole blood assessed as 5-HETE production at 100 uM pre-incubated for 20 mins before stimulation with LPS and A23187 for 120 mins in presence of 2 uM 5-LOX inhibitor Zileuton by LC-MS/MS method; type: tissue-based; in short: as §2
[8] = biological target: T3, Polyunsaturated fatty acid lipoxygenase ALOX15 (Homo sapiens); assay: Activation of 15-LOX in human whole blood assessed as LTB4 production at 100 uM pre-incubated for 20 mins before stimulation with LPS and A23187 for 120 mins in presence of 2 uM 5-LOX inhibitor Zileuton by LC-MS/MS method; type: tissue-based; in short: as §2
[9] = biological target: T3, Polyunsaturated fatty acid lipoxygenase ALOX15 (Homo sapiens); assay: Activation of 15-LOX in human whole blood assessed as reduction in PGE2 production at 100 uM pre-incubated for 20 mins before stimulation with LPS and A23187 for 120 mins in presence of 2 uM 5-LOX inhibitor Zileuton by LC-MS/MS method; type: tissue-based; in short: as §2
[10] = biological target: T3, Polyunsaturated fatty acid lipoxygenase ALOX15 (Homo sapiens); assay: Activation of 15-LOX in human whole blood assessed as reduction in LTB4 production at 100 uM pre-incubated for 20 mins before stimulation with LPS and A23187 for 120 mins in presence of 2 uM […] inhibitor Zileuton by LC-MS/MS method; type: tissue-based; in short: as §2

**Q.** With `CN1CCN(CC(=O)N2N=C3/C(=C/c4ccccc4)CCCC3C2c2ccccc2)CC1` (stereo unspecified) as the compound, how does the AC50 [1] read?
**A.** 6.8 µM

**Q.** What about the inhibition [2] of the same compound?
**A.** < 5%

**Q.** And the Activity [3]?
**A.** < 5%

**Q.** What about the IC50 (Prostaglandin E synthase) of the same compound?
**A.** 20 µM

**Q.** What about the Activity [4] of the same compound?
**A.** Active

**Q.** And the Activity [5]?
**A.** Active

**Q.** And the Activity [6]?
**A.** Active

**Q.** And the Activity [7]?
**A.** 59%

**Q.** And the Activity [8]?
**A.** 54%

**Q.** What about the Activity [9] of the same compound?
**A.** Active

**Q.** What about the Activity [10] of the same compound?
**A.** Active
